This note sets out measurements from PubChem BioAssay AID1656 (Sanford-Burnham Center for Chemical Genomics, 2009).

The inhibition is the drop in the measured response relative to a control, in per cent.

The campaign covered roughly 240,000 compounds. About 950 (0.4%) were called active.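 The calls were made as follows: active = lipid droplet intensity inhibited by at least 50%, with more than 500 cells counted; inconclusive = wells with under 300 cells, treated as cytotoxic; inactive = the rest.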 Shown is part of a subset that was picked to be rich in actives.

The test is described as follows: inhibitors of hepatocyte lipid droplet formation, primary screen, imaging, high-throughput imaging, BODIPY stain (AID 1656).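 As to cell count: cells counted across two imaged fields per well.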 To be noted: AML12 mouse hepatocytes, oleate lipid droplets, at 6.5 µM; cell count: measured here: cell count, cytotoxicity flag; inhibition: stronger effect = higher value. An outline of the steps:
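Test system: AML12 mouse liver cells; schedule: overnight exposure; technique: high-content imaging of BODIPY-stained droplets and DAPI nuclei; read-out: % inhibition of corrected integrated BODIPY droplet signal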
Turning to `COc1ccc(Cl)cc1NC(=O)CN(C)C(=O)CNC(=O)C12CC3CC(CC(C3)C1)C2`, the cell count turned out to be 778 cells and the inhibition is 18.1% (inactive).
For the compound `COc1ccc(C(=O)N2CCCCC2C(=O)Nc2ccc(-n3nc(C)cc3C)cc2)o1` (stereo unspecified), the cell count worked out at 694 cells and the inhibition is -12.1% (inactive).
As to `COc1ccc(OC)c(-c2csc(-c3cccs3)n2)c1`, the cell count stood at 816 cells and the inhibition was 69.1% (active).
Consider `N#C/C(=C\c1ccccc1C(F)(F)F)C(=O)Nc1ccccc1F`, for which the cell count is 614 cells and the inhibition is 1.8% (inactive).
Regarding `CC(=O)c1ccc(N2CCN(C(=O)C3CCN(S(=O)(=O)c4ccc5c(c4)CC(C)N5C(=O)C4CC4)CC3)CC2)cc1` (stereo unspecified), the cell count was found to be 672 cells and the inhibition is -0.3% (inactive).
As for `O=C1/C(=C/c2ccc(F)cc2)SC(=S)N1CCCC(=O)N1CCCCC1CCO` (stereo unspecified), the cell count was found to be 789 cells and the inhibition was -7.9% (inactive).
On to `CC(C)c1ccc(NC2CCCN(C(=O)c3ccncc3)C2)cc1` (stereo unspecified), for which the cell count turned out to be 631 cells and the inhibition is -2.4% (inactive).
Regarding `CCc1ccc(NC(=O)C(C)OC(=O)/C=C/c2cccc([N+](=O)[O-])c2)cc1` (stereo unspecified), the cell count amounted to 651 cells and the inhibition was 60% (active).
For the compound `CCCCNC(=O)c1cn(CC)c2cc(N3CCN(C(=O)c4ccco4)CC3)c(F)cc2c1=O`, the cell count was determined as 705 cells and the inhibition was -15.8% (inactive).
In the same order, the values of `CC(NC(=O)c1cccc2ccccc12)c1ccc2c(c1)CCCC2` (stereo unspecified) are 688 cells and 57.9% (active).
For `COC(=O)c1cc(NS(=O)(=O)c2ccc3c(c2)c(=O)n(C)c(=O)n3C)cc(C(=O)OC)c1`, the cell count was determined as 716 cells and the inhibition is -11.5% (inactive).
On to `CCSc1nsc(NC(=O)Nc2ccccc2OC)n1`, for which the cell count was 808 cells and the inhibition is -10.6% (inactive).
In the case of `O=C(CN1CCc2cc3c(cc2C1)OCCCO3)Nc1ccccc1`, the cell count was 784 cells and the inhibition is 77.1% (active).
Take `CCC(CC)NC(=O)/C=C/c1cccc([N+](=O)[O-])c1`: the cell count was 628 cells and the inhibition was -7.2% (inactive).
The matching figures for `COc1ccc(CCNC(=O)CCCCCNC(=O)N2CCn3c2nc2ccccc23)cc1OC`: 692 cells and 0.7% (inactive).
As for `Cc1cc(C(=O)NC2CCCc3c2cnn3-c2cccc(C)c2C)c(C)o1` (stereo unspecified), the cell count stood at 865 cells and the inhibition is 59.9% (active).
The matching figures for `COc1ccc(-c2csc(-c3cccs3)n2)cc1OC`: 713 cells and 8.5% (inactive).
For the compound `CCOc1ccccc1-c1cc(C(=O)N/N=C(\C)c2cccnc2)c2ccccc2n1`, the cell count was found to be 660 cells and the inhibition is -32% (inactive).
Consider `COc1ccc(CCNC(=O)CS(=O)(=O)Cc2nc(-c3ccc(C)cc3)oc2C)cc1OC`, for which the cell count came out at 750 cells and the inhibition is 11.2% (inactive).
Turning to `Cc1c(C(=O)NCc2ccccc2)cnn1-c1ccccc1`, the cell count worked out at 684 cells and the inhibition is 56.3% (active).
For the compound `Cc1cccn2c(=O)c(/C=C(\C#N)C(N)=O)c(N3CCCCCC3)nc12`, the cell count worked out at 788 cells and the inhibition is 1.2% (inactive).
As to `Cc1cc(CN(C)C(=O)c2cc(COc3ccc(C)c(C)c3)on2)n[nH]1`, the cell count was determined as 697 cells and the inhibition was -6.7% (inactive).
As for `COc1ccc(CCNC(=O)COC(=O)/C=C/c2cccs2)cc1OC`, the cell count was found to be 727 cells and the inhibition was 2.8% (inactive).
With `Cc1cccc(N2CCN(C(=O)c3cccc(N4C(=O)C5C6C=CC(C6)C5C4=O)c3)CC2)c1C` (stereo unspecified), the cell count came to 793 cells and the inhibition was -0.4% (inactive).
As for `COc1ccc(NC(=O)CN2C(=O)COc3ccc(S(=O)(=O)N4CCOCC4)cc32)c(OC)c1`, the cell count was determined as 694 cells and the inhibition was -1.6% (inactive).
On to `CCOC(=O)[C@H]1[C@H]2COc3cc(OC)ccc3[C@@H]2N2C(=O)N(c3ccc(Br)cc3)C(=O)[C@@]12C`, for which the cell count stood at 831 cells and the inhibition was -8.9% (inactive).
As to `Cn1c(=O)[nH]c(=O)c2c1nc(N1CCN(C(c3ccccc3)c3ccccc3)CC1)n2CCO`, the cell count amounted to 768 cells and the inhibition is 60.3% (active).
Regarding `COc1ccc(CCNC(=O)C(=O)NCC2OCCN2S(=O)(=O)c2cccs2)cc1OC` (stereo unspecified), the cell count turned out to be 689 cells and the inhibition is -12.1% (inactive).
As to `COCn1c(C(O)c2ccccc2)cc2ccccc21` (stereo unspecified), the cell count came to 813 cells and the inhibition is -9.2% (inactive).
On to `O=C(/C=C/c1ccc([N+](=O)[O-])o1)NNC(=O)c1ccc(F)cc1`, for which the cell count turned out to be 473 cells and the inhibition was -82% (inactive).
Take `O=C(NCCCN1CCCC1=O)C(=O)NCC1OCCN1S(=O)(=O)c1ccc(Br)cc1` (stereo unspecified): the cell count was found to be 666 cells and the inhibition is -6.7% (inactive).
In the case of `COc1cc2ccccc2cc1C(=O)Nc1ccc(N2CCOCC2)cc1`, the cell count was determined as 835 cells and the inhibition is -4.2% (inactive).
Turning to `Cc1cccc(NC(=O)c2ccc(S(=O)(=O)N(C)CC3CCCO3)cc2)c1C` (stereo unspecified), the cell count is 678 cells and the inhibition was -9.6% (inactive).
The matching figures for `CC(C)c1ccc(N(C(=O)c2ccco2)C(C(=O)NC2CCCC2)c2cccnc2)cc1` (stereo unspecified): 761 cells and -17.7% (inactive).
Consider `CSc1ccccc1C(=O)NCc1ccccc1`, for which the cell count amounted to 673 cells and the inhibition is 4% (inactive).
Regarding `O=C(N/C(=C\c1ccc([N+](=O)[O-])cc1)C(=O)N1CCOCC1)c1cccc(Br)c1`, the cell count worked out at 652 cells and the inhibition was -42.9% (inactive).
On to `CCCCN1C(=O)/C(=C/C=C2/C=Cc3ccccc3N2CC)SC1=S`, for which the cell count was determined as 734 cells and the inhibition is 56.1% (active).
The matching figures for `Cc1nc2cc(C(F)(F)F)ccc2n1CCNc1nc(-c2cc(Cl)c(N)c(Cl)c2)cs1`: 750 cells and 8.1% (inactive).
As to `CCC1=C(C(=O)OC)C(c2cc(OC)ccc2OC)C(C#N)=C(N)O1` (stereo unspecified), the cell count turned out to be 697 cells and the inhibition was -12.3% (inactive).
Consider `Cc1nc(SCC(=O)Nc2cc(C)on2)c2c3c(sc2n1)CCCC3`, for which the cell count worked out at 678 cells and the inhibition is 5.3% (inactive).
For `CCCC(=O)Nc1nnc(-c2ccccc2)o1`, the cell count turned out to be 702 cells and the inhibition is 4.2% (inactive).
The matching figures for `CCC(C)[C@H](NC(=O)N1CCn2c1nc1ccccc12)C(=O)NCc1ccc(OC)cc1` (stereo partly specified): 712 cells and 28% (inactive).
The matching figures for `CC(=O)Nc1cccc(Nc2nc(-c3cccs3)nc3ccccc23)c1`: 775 cells and 2.7% (inactive).
With `Cc1cccnc1CC(C)NC(=O)c1cc(COc2cncc(Cl)c2)on1` (stereo unspecified), the cell count was 704 cells and the inhibition is 3.6% (inactive).
Regarding `COc1ccc(OC)c(CNC(=O)CCc2nc(-c3cccs3)no2)c1`, the cell count was found to be 746 cells and the inhibition was -2% (inactive).
The matching figures for `CCCSc1nc2sc3c(c2c(=O)n1-c1ccc(OC)cc1)CCN(C)C3`: 816 cells and 11.2% (inactive).
With `COc1ccc(C(CNC(=O)COc2ccccc2OC)N2CCCCC2)cc1` (stereo unspecified), the cell count was 697 cells and the inhibition is -15% (inactive).
On to `COc1ccc(/C=N/N=C2/C(=O)Nc3ccccc32)cc1O`, for which the cell count came to 676 cells and the inhibition was 9.7% (inactive).
The matching figures for `COc1cccc(CNC(=O)Cn2c(=O)oc3cc(S(=O)(=O)N4CCCCC4)ccc32)c1`: 692 cells and 25.1% (inactive).
In the case of `CS(=O)(=O)N(CC(=O)N1CCOCC1)c1cccc(Cl)c1Cl`, the cell count worked out at 792 cells and the inhibition was -9.9% (inactive).
Turning to `CCCN1CCn2c3c(c4cc(Br)ccc42)CCCC31` (stereo unspecified), the cell count is 795 cells and the inhibition was -5.9% (inactive).
The matching figures for `O=C(Nc1ncc([N+](=O)[O-])s1)C1COc2ccccc2O1` (stereo unspecified): 840 cells and -18.9% (inactive).
As to `CCOc1ccccc1NC(=S)N1CCN(c2cccc(C)c2C)CC1`, the cell count was determined as 777 cells and the inhibition is -21% (inactive).
For the compound `CCOC(=O)c1cccc(NC(=O)CCc2nnc3ccc(N4CCOCC4)nn23)c1`, the cell count turned out to be 652 cells and the inhibition is -5.8% (inactive).
On to `CCOc1ccc(-n2c(SCC(=O)OC)nc3sc4c(c3c2=O)CCN(C)C4)cc1`, for which the cell count is 796 cells and the inhibition was 4.9% (inactive).
The matching figures for `CN(C)c1ccc(Nc2c3c4c(cccc4n(C)c2=O)C(=O)c2ccccc2-3)cc1`: 681 cells and 75.9% (active).
For `CC1CCCN(CCCNC(=O)CN2C(=O)COc3ccc(S(=O)(=O)N4CCOCC4)cc32)C1` (stereo unspecified), the cell count is 780 cells and the inhibition was -12.4% (inactive).
As for `CN(C)c1ccc(/C=N/Nc2cc(N3CCOCC3)nc(N3CCOCC3)n2)cc1`, the cell count came out at 716 cells and the inhibition was -2.2% (inactive).
Turning to `CC(NC(=O)c1ccccc1C(=O)O)c1ccc(-n2ccnc2)cc1` (stereo unspecified), the cell count was determined as 807 cells and the inhibition is 2.2% (inactive).
As to `CC1CCN(C(=S)NC(=O)c2ccccc2Br)CC1`, the cell count came to 661 cells and the inhibition was -5.4% (inactive).
In the case of `COc1ccc(C(=O)Nc2ccccc2C(=O)NCc2ccco2)cc1`, the cell count was 738 cells and the inhibition is -20.2% (inactive).
For the compound `Cc1ccc(O)c(/C=N/NC(=O)COc2ccc3c(C)cc(=O)oc3c2)c1`, the cell count is 786 cells and the inhibition was -1.7% (inactive).
The matching figures for `COc1cc(SC)ccc1C(=O)N(Cc1ccccc1)c1ccccc1`: 608 cells and -8.6% (inactive).
In the case of `CC1CCN(CCCNC(=O)CN2C(=O)CSc3ccc(S(=O)(=O)N4CCCCC4)cc32)CC1`, the cell count worked out at 719 cells and the inhibition was 8% (inactive).
The matching figures for `COC(=O)C1=CN(c2ccc(F)c(F)c2)C=C(C(=O)OC)C1c1ccc([N+](=O)[O-])cc1`: 825 cells and -1.4% (inactive).
As for `CCCc1cc(=O)oc2cc(OCC(=O)Nc3ccc(CN4CCOCC4)cc3)c(Cl)cc12`, the cell count worked out at 636 cells and the inhibition is -0.7% (inactive).
Regarding `COc1ccc(/C=C(/NC(=O)c2ccco2)C(=O)Nc2ccc(C(C)=O)cc2)cc1`, the cell count came to 829 cells and the inhibition is 8.8% (inactive).
In the same order, the values of `COc1ccccc1CCNS(=O)(=O)c1cc2c3c(c1)C(C)C(=O)N3CCC2` (stereo unspecified) are 707 cells and -4% (inactive).
With `CCn1cc(S(=O)(=O)c2cccc(C)c2)c(=O)c2cc(F)c(N3CCN(C)CC3)cc21`, the cell count is 738 cells and the inhibition was 7.2% (inactive).
Consider `CC(=O)c1ccc(NC(=O)c2sc3nc4n(c(=O)c3c2C)CCCCC4)cc1`, for which the cell count amounted to 749 cells and the inhibition was 9.9% (inactive).
For `Cc1ccc(C)c(S(=O)(=O)N2CCCOC2CNC(=O)C(=O)NC2CCCCC2)c1` (stereo unspecified), the cell count amounted to 690 cells and the inhibition was -1.2% (inactive).
As to `Cc1ccccc1OCC(=O)Nc1ccc(S(=O)(=O)N2CCOCC2)cc1`, the cell count worked out at 768 cells and the inhibition is -7.1% (inactive).
In the case of `O=C(c1ccc(OC2CCN(C/C=C/c3ccc(F)cc3)CC2)cc1)N1CCCCC1`, the cell count is 815 cells and the inhibition is 2% (inactive).
For `CCCN(CCC)c1nc2c(C)cccn2c(=O)c1/C=C1/SC(=S)N(Cc2ccco2)C1=O`, the cell count came to 775 cells and the inhibition was 57.5% (active).
For the compound `Cn1c(=O)cc(SCC(=O)N2CCCC2)c2cc(Cl)ccc21`, the cell count worked out at 775 cells and the inhibition is 9% (inactive).
Consider `CCCNC(=O)CCc1c(C)nc2c(c(C)nn2-c2ccc(C)cc2)c1C`, for which the cell count amounted to 848 cells and the inhibition was 10.2% (inactive).
On to `Cc1ccc(N2C(=O)C(NC(=O)c3c(F)cccc3F)(C(F)(F)F)C3=C2CC(C)(C)CC3=O)cc1` (stereo unspecified), for which the cell count turned out to be 635 cells and the inhibition is 63.8% (active).
On to `CN(CC1CCCN(CCc2cccc(C(F)(F)F)c2)C1)C(=O)c1ccc2nc[nH]c2c1` (stereo unspecified), for which the cell count is 744 cells and the inhibition is -11.4% (inactive).
